pIC50: −log10 of the molar value. Values joined by “and” are separate entries in the source; they are usually repeats but may differ in a detail not shown here. Equal values may be shown once.
Key:
[1] = Cytotoxicity against human H460 cells after 72 hrs by MTT assay; format: functional, cell-based; conditions: NCI-H460, 72 h
Outline: (§1)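 MTT assay on HT29, H460, A549 and MDA-MB-231 cells with oncrasin-1 and PAC-1 as positive controls; IC50 from three independent experiments.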

A549 = assay: Cytotoxicity against human A549 cells after 72 hrs by MTT assay; format: functional, cell-based; conditions: A549, 72 h; outline: as §1
MDA-MB-231 = assay: Cytotoxicity against human MDA-MB-231 cells after 72 hrs by MTT assay; format: functional, cell-based; conditions: MDA-MB-231, 72 h; outline: as §1
HT-29 [2] = assay: Cytotoxicity against human HT-29 cells after 72 hrs by MTT assay; format: functional, cell-based; outline: as §1
[3] = target: Vascular endothelial growth factor receptor 2 (Homo sapiens) (UniProt P35968); assay: Inhibition of KDR (unknown origin) at 10 uM after 30 mins by HTRF method
Vascular endothelial growth factor receptor 2 (Homo sapiens), sequence (P35968 whole entry): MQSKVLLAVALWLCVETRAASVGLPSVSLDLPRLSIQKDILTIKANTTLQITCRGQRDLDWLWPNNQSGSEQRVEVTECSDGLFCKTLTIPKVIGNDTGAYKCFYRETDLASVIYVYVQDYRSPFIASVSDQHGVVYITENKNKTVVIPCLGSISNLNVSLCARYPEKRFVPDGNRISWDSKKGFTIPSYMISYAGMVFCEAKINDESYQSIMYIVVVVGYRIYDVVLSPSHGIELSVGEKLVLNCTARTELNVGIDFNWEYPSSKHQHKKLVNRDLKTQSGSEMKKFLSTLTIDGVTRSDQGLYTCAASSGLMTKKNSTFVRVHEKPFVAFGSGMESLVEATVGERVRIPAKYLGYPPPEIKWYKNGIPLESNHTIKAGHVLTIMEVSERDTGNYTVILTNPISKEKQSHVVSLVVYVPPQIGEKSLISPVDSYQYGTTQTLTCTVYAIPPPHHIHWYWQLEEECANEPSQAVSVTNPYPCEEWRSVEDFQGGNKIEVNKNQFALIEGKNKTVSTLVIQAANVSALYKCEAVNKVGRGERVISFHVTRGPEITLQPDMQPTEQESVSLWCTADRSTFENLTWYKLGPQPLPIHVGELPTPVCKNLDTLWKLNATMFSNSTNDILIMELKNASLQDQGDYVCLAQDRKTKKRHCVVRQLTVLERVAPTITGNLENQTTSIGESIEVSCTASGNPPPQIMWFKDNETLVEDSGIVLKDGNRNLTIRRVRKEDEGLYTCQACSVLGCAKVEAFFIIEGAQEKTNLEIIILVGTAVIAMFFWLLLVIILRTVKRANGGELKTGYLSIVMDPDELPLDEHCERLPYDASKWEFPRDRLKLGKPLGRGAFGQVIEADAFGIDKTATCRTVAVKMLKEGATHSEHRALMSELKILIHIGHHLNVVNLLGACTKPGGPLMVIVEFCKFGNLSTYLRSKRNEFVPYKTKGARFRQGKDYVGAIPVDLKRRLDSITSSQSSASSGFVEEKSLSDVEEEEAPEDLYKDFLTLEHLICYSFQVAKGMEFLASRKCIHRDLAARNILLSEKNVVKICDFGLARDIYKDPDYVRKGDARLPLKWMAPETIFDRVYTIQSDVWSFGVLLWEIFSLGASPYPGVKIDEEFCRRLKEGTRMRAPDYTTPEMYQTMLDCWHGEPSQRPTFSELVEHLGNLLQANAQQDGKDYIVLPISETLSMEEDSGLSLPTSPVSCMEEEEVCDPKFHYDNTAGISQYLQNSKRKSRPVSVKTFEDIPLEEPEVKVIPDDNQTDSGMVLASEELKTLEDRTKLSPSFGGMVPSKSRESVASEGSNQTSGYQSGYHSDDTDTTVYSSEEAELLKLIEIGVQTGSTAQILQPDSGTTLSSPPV

[4] = target: Platelet-derived growth factor receptor beta (Homo sapiens) (UniProt P09619); assay: Inhibition of PDGFR-beta (unknown origin) at 10 uM after 30 mins by HTRF method
Platelet-derived growth factor receptor beta (Homo sapiens), sequence (P09619 whole entry): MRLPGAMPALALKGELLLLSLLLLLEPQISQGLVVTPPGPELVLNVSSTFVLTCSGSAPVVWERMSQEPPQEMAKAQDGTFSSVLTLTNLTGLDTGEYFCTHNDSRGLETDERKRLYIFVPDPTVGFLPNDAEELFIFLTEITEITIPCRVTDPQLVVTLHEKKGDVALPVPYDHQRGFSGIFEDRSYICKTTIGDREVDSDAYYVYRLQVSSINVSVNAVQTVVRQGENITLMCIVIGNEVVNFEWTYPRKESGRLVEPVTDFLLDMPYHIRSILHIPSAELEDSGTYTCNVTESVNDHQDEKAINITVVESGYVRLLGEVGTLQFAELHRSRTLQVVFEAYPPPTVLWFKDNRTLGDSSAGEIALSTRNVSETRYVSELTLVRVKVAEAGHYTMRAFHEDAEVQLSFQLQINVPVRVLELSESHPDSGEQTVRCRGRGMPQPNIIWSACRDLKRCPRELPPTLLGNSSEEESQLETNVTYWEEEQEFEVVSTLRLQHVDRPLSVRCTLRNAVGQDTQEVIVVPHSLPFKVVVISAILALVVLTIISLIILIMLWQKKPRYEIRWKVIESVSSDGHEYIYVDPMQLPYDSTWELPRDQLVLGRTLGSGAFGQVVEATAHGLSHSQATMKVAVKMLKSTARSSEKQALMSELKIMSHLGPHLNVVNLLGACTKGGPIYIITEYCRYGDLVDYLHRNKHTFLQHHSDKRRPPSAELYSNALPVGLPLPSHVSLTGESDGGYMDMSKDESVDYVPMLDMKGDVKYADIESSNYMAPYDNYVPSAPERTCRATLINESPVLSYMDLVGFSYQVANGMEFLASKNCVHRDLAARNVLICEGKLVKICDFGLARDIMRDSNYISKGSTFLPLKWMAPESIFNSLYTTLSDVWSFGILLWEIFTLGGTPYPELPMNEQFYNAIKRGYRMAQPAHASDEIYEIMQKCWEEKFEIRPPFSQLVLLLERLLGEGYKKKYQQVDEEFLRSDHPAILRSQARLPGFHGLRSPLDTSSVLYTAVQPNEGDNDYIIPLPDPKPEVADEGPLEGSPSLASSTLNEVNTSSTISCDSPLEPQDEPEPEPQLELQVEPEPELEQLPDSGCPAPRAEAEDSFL

[5] = target: Receptor-type tyrosine-protein kinase FLT3 (Homo sapiens) (UniProt P36888); assay: Inhibition of FLT3 (unknown origin) at 10 uM after 30 mins by HTRF method
Receptor-type tyrosine-protein kinase FLT3 (Homo sapiens), sequence (P36888 whole entry): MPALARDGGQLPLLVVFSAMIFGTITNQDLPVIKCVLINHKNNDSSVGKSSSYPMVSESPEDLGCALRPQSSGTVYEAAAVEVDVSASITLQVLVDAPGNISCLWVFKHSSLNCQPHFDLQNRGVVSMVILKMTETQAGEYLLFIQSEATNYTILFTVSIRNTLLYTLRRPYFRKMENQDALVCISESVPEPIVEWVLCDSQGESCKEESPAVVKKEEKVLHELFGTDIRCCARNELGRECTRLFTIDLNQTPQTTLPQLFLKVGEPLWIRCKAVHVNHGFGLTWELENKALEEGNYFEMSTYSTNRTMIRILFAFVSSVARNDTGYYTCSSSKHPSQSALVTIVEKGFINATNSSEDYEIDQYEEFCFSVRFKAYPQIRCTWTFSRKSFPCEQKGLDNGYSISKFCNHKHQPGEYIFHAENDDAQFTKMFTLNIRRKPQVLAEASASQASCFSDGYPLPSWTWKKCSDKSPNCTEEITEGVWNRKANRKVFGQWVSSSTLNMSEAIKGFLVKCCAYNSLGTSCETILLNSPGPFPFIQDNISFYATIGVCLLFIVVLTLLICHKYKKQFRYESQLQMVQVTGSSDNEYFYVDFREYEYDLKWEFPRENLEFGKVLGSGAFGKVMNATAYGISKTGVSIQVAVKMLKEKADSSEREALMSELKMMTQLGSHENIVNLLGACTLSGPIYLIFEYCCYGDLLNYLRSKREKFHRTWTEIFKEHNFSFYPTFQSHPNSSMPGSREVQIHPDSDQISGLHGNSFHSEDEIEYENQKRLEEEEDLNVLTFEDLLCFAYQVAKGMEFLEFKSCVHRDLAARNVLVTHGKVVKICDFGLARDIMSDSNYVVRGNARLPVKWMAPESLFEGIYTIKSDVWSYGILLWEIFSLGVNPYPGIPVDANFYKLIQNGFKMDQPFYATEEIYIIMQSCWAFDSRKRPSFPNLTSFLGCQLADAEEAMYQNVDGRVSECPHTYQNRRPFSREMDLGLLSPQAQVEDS

Caspase-3 (Homo sapiens) = target: T1, Caspase-3 (Homo sapiens) (UniProt P42574); assay: Activation of procaspase-3 (unknown origin) using Ac-DEVD-pNa as substrate at 10 uM after 2 hrs by spectrophotometry
T1 sequence (whole entry): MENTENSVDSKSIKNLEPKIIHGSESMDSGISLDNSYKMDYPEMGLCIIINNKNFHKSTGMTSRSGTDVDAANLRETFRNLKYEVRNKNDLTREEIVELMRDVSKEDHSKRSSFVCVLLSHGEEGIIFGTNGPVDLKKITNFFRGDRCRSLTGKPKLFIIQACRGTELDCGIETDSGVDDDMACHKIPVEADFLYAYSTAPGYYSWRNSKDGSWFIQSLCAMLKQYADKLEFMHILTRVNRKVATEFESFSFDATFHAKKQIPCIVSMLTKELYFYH

Tubulin (Homo sapiens) = Tubulin (Homo sapiens) (UniProt P68371+Q9H4B7+P0DPH7+P68366+Q13509+Q71U36+P04350+Q3ZCM7+P07437+P68363+Q9BQE3+Q6PEY2+Q13885+Q9BVA1+Q9BUF5); assay: Inhibition of tubulin (unknown origin) at 10 uM measured for 20 mins by turbidity method; format: protein-complex assay
HT-29 [6] = assay: Cell cycle arrest in human HT-29 cells assessed as accumulation at G0/G1 phase AT 10 uM after 48 hrs by propidium iodide staining-based assay (reference value: 54.11%); format: functional

Compound	pIC50 [1]	pIC50 (A549)	pIC50 (MDA-MB-231)	pIC50 (HT-29 [2]; Homo sapiens, HT-29, 72 h)	pIC50 (HT-29 [2]; ht-29)	inhibition [3] [%]	inhibition [4] [%]	inhibition [5] [%]	Activity (Caspase-3 (Homo sapiens)) [%]	inhibition (Tubulin (Homo sapiens)) [%]	Activity (HT-29 [6]) [%]
CN(C)Cc1ccc2nc(NC(=O)N/N=C/c3c[nH]c4ccccc34)sc2c1	5.59	5.48	5.92	5.00	5.30	–	–	–	–	–	–
CN(C)Cc1ccc2nc(NC(=O)N/N=C3\C(=O)Nc4ccc(Cl)cc43)sc2c1	5.93	5.50	–	–	5.59 and 5.25	–	–	–	–	–	–
CCN(CC)Cc1ccc2nc(NC(=O)N/N=C/c3cn(Cc4ccc(C)cc4)c4ccccc34)sc2c1	6.49	5.82	5.70	–	–	–	–	–	–	–	–
CN(C)Cc1ccc2nc(NC(=O)N/N=C/c3cn(Cc4ccccc4)c4ccccc34)sc2c1	6.40	5.54	5.87	–	–	–	–	–	–	–	–
CN(C)Cc1ccc2nc(NC(=O)N/N=C3\C(=O)Nc4ccc(F)cc43)sc2c1	5.81	5.64	–	–	6.01 and 5.22	3.7	2.2	34.1	9.1	–	–
CCN(CC)Cc1ccc2nc(NC(=O)N/N=C/c3cn(Cc4ccc(C(C)(C)C)cc4)c4ccccc34)sc2c1	5.78	5.77	5.67	–	–	–	–	–	–	–	–
Cc1ccc(Cn2cc(/C=N/NC(=O)Nc3nc4ccc(CN(C)C)cc4s3)c3ccccc32)cc1	6.70	5.80	5.91	–	–	–	–	–	–	–	–
CCN(CC)Cc1ccc2nc(NC(=O)N/N=C/c3cn(Cc4cccc(Cl)c4)c4ccccc34)sc2c1	6.66	5.62	5.69	–	–	–	–	–	–	–	–
Cc1ccc(Cn2cc(/C=N/NC(=O)Nc3nc4ccc(CN5CCC(C)CC5)cc4s3)c3ccccc32)cc1	6.39	5.66	5.94	–	5.99 and 5.23	–	–	–	–	–	–
CC1CCN(Cc2ccc3nc(NC(=O)N/N=C/c4cn(Cc5ccc(C(C)(C)C)cc5)c5ccccc45)sc3c2)CC1	5.47	5.43	5.41	–	5.82 and 5.24	–	–	–	–	–	–
CC1CCN(Cc2ccc3nc(NC(=O)N/N=C/c4cn(Cc5cccc(Cl)c5)c5ccccc45)sc3c2)CC1	6.55	5.55	5.68	–	6.14 and 5.21	–	–	–	–	–	–
CN(C)Cc1ccc2nc(NC(=O)N/N=C/c3cn(Cc4ccc(C(C)(C)C)cc4)c4ccccc34)sc2c1	6.09	5.73	5.65	–	–	–	–	–	–	–	–
CC1CCN(Cc2ccc3nc(NC(=O)N/N=C/c4c[nH]c5ccccc45)sc3c2)CC1	5.38	5.45	5.61	–	4.82 and 5.32	–	–	–	–	–	–
CC1CCN(Cc2ccc3nc(NC(=O)N/N=C/c4cn(Cc5ccc(Cl)cc5)c5ccccc45)sc3c2)CC1	6.40	5.69	5.55	–	6.12 and 5.19	–	–	–	–	–	–
CCN(CC)Cc1ccc2nc(NC(=O)N/N=C/c3cn(Cc4ccccc4)c4ccccc34)sc2c1	6.35	5.48	5.83	–	–	–	–	–	–	–	–
CN(C)Cc1ccc2nc(NC(=O)N/N=C/c3cn(Cc4cccc(Cl)c4)c4ccccc34)sc2c1	6.38	5.91	5.94	–	–	–	–	–	48.8	18	–
CCN(CC)Cc1ccc2nc(NC(=O)N/N=C/c3cn(Cc4ccc(Cl)c(Cl)c4)c4ccccc34)sc2c1	6.21	5.83	5.35	–	6.20 and 5.21	–	–	–	–	–	–

Compound	pIC50 [1]	pIC50 (A549)	pIC50 (MDA-MB-231)	pIC50 (HT-29 [2]; Homo sapiens, HT-29, 72 h)	pIC50 (HT-29 [2]; ht-29)	inhibition [3] [%]	inhibition [4] [%]	inhibition [5] [%]	Activity (Caspase-3 (Homo sapiens)) [%]	inhibition (Tubulin (Homo sapiens)) [%]	Activity (HT-29 [6]) [%]
CCN(CC)Cc1ccc2nc(NC(=O)N/N=C/c3cn(Cc4ccc(Cl)cc4)c4ccccc34)sc2c1	6.43	5.53	5.59	–	–	–	–	–	–	–	–
CCN(CC)Cc1ccc2nc(NC(=O)N/N=C/c3cn(Cc4ccc(Cl)cc4Cl)c4ccccc34)sc2c1	5.97	5.72	5.48	–	5.98 and 5.22	–	–	–	–	–	–
CC1CCN(Cc2ccc3nc(NC(=O)N/N=C4\C(=O)Nc5ccc(F)cc54)sc3c2)CC1	5.84	5.52	–	5.39	5.27	–	–	–	–	–	–
CCN(CC)Cc1ccc2nc(NC(=O)N/N=C3\C(=O)Nc4ccc(OC(F)(F)F)cc43)sc2c1	5.68	5.70	–	–	5.72 and 5.24	–	–	–	–	–	–
C=CCc1cccc(/C=N/NC(=O)CN2CCN(Cc3ccccc3)CC2)c1O [PAC-1]	5.90	5.60	5.49	5.99	–	–	–	–	100	–	–
CN(C)Cc1ccc2nc(NC(=O)N/N=C/c3cn(Cc4ccc(Cl)cc4)c4ccccc34)sc2c1	6.54	6.08	6.06	–	–	5.9	12.8	4.1	70.9	26	68.66
CN(C)Cc1ccc2nc(NC(=O)N/N=C/c3cn(Cc4ccccc4Cl)c4ccccc34)sc2c1	5.80	5.97	5.93	–	–	–	–	–	–	–	–
CCN(CC)Cc1ccc2nc(NC(=O)N/N=C/c3c[nH]c4ccccc34)sc2c1	5.50	5.48	5.72	–	4.92 and 5.31	–	–	–	–	–	–
CN(C)Cc1ccc2nc(NC(=O)N/N=C/c3cn(Cc4ccc(Cl)cc4Cl)c4ccccc34)sc2c1	6.02	5.70	5.85	–	–	–	–	–	–	–	–
O=Cc1cn(Cc2ccc(Cl)cc2)c2ccccc12	6.07	5.61	4.58	5.77	–	–	–	–	–	–	–
CN(C)Cc1ccc2nc(NC(=O)N/N=C/c3cn(Cc4ccc(Cl)c(Cl)c4)c4ccccc34)sc2c1	5.87	6.03	6.00	–	–	–	–	–	–	–	–
CCN(CC)Cc1ccc2nc(NC(=O)N/N=C/c3cn(Cc4ccccc4Cl)c4ccccc34)sc2c1	6.01	5.86	6.05	–	–	–	–	–	–	–	–
CC1CCN(Cc2ccc3nc(NC(=O)N/N=C/c4cn(Cc5ccccc5Cl)c5ccccc45)sc3c2)CC1	5.97	5.48	5.87	–	5.80 and 5.23	–	–	–	–	–	–
CCN(CC)Cc1ccc2nc(NC(=O)N/N=C3\C(=O)Nc4ccc(F)cc43)sc2c1	5.97	5.70	–	–	5.81 and 5.24	–	–	–	–	–	–
CC1CCN(Cc2ccc3nc(NC(=O)N/N=C/c4cn(Cc5ccccc5)c5ccccc45)sc3c2)CC1	5.72	5.63	5.55	–	5.69 and 5.24	–	–	–	–	–	–
CC1CCN(Cc2ccc3nc(NC(=O)N/N=C/c4cn(Cc5ccc(Cl)cc5Cl)c5ccccc45)sc3c2)CC1	5.78	5.44	5.50	–	5.67 and 5.25	–	–	–	–	–	–

— ChEMBL document CHEMBL3414507, “Design, synthesis, biological evaluation and preliminary mechanism study of novel benzothiazole derivatives bearing indole-based moiety as potent antitumor agents” (Eur J Med Chem, 2015)
